Experimental data from ChEMBL document CHEMBL1156719, “Synthesis and structure-activity relationship studies of theophylline analogs on population responses in the rat hippocampus in vitro” (Bioorg Med Chem, 2008).
Values belong to the compound of their own block, whether it stands above or below them.

Columns and labels:
[1] = system: Hippocampus; test: Cognitive enhancing effect in Sprague-Dawley rat hippocampal CA1 region assessed as increase in amplitude of populations spikes at 1 uM; type: functional
Method in brief: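 Male Sprague-Dawley rats (75–150 g) anesthetized with halothane and decapitated. 400 µm coronal hippocampal slices cut in ice-cold carbogenated aCSF, then held 1 h at room temperature. Extracellular field recording of evoked population spikes in CA1. After at least 15 min of stable baseline, analogs (10 mM DMSO stocks, diluted ≥1000-fold in aCSF) were bath-perfused. Amplitude normalized to the mean of 4–5 pre-drug responses.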

[2] = system: Hippocampus; test: Cognitive enhancing effect in Sprague-Dawley rat hippocampal CA1 region assessed as increase in amplitude of populations spikes at 10 uM; type: functional
Method in brief: (§1)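 Male Sprague–Dawley rats (75–150 g) were halothane-anesthetized and decapitated. Coronal hippocampal slices were cut in ice-cold carbogenated aCSF and rested 1 h at room temperature. Extracellular field PS were recorded in CA1 after at least 15 min of stable baseline. Compound (10 mM DMSO stock, diluted ≥1000-fold in aCSF) was bath-perfused, then washed out. Amplitude was normalized to the mean of 4–5 pre-drug responses; mean ± SE, paired t-test.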

[3] = system: Hippocampus; test: Decrease in amplitude of populations spikes in Sprague-Dawley rat hippocampal CA1 region at 10 uM after 10 mins of compound wash out; type: functional; parameters: scale not given: the % may be the effect or the level left; method in brief: as §1
[4] = system: Hippocampus; test: Cognitive enhancing effect in Sprague-Dawley rat hippocampal CA1 region assessed as increase in amplitude of populations spikes at 10 uM in presence of CGP-55845 relative to basal level; type: functional
Method in brief: (§2)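 CA1 field PS were recorded extracellularly in coronal hippocampal slices from male Sprague–Dawley rats (75–150 g), kept in carbogenated aCSF. Receptor antagonists (d-tubocurarine, atropine, CGP55845 or 8-cyclopentyl-theophylline) were bath-perfused together with the compound, which was diluted ≥1000-fold from a 10 mM DMSO stock. PS amplitude was normalized to the mean of 4–5 responses before drug; mean ± SE, Student's t-test.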

[5] = system: Hippocampus; test: Cognitive enhancing effect in Sprague-Dawley rat hippocampal CA1 region assessed as increase in amplitude of populations spikes at 10 uM in presence of CPT relative to basal level; type: functional; method in brief: as §2
[6] = system: Hippocampus; test: Decrease in amplitude of populations spikes in Sprague-Dawley rat hippocampal CA1 region at 10 uM; type: functional; parameters: scale not given: the % may be the effect or the level left; method in brief: as §1
[7] = system: Hippocampus; test: Decrease in amplitude of populations spikes in Sprague-Dawley rat hippocampal CA1 region; type: functional, tissue-based; method in brief: as §1
[8] = system: Hippocampus; test: Cognitive enhancing effect in Sprague-Dawley rat hippocampal CA1 region assessed as amplitude of populations spikes at 10 uM in presence of d-tubocurarine; type: functional; method in brief: as §2
[9] = system: Hippocampus; test: Cognitive enhancing effect in Sprague-Dawley rat hippocampal CA1 region assessed as increase in amplitude of populations spikes at 10 uM after 20 mins of compound wash out; type: functional; method in brief: as §1
[10] = system: Hippocampus; test: Cognitive enhancing effect in Sprague-Dawley rat hippocampal CA1 region assessed as increase in amplitude of populations spikes; type: functional, tissue-based; method in brief: as §1
[11] = system: Hippocampus; test: Cognitive enhancing effect in Sprague-Dawley rat hippocampal CA1 region assessed as increase in amplitude of populations spikes at 10 uM in presence of atropine; type: functional; method in brief: as §2
[12] = system: Hippocampus; test: Cognitive enhancing effect in Sprague-Dawley rat hippocampal CA1 region assessed as increase in amplitude of populations spikes at 100 uM; type: functional

SMILES: CC[C@@]1(O)C(=O)OCc2c1cc1n(c2=O)Cc2cc3ccccc3nc2-1 [CAMPTOTHECIN]
- Activity [1]: 51.6%

SMILES: Cn1c(=O)c2c(ncn2CC(=O)N2CCCCCC2=O)n(C)c1=O
- Activity [2]: 42.4%

- EC50 [7]: 60 nM
SMILES: Cn1c(=O)c2c(ncn2CCCC(=O)N2CCCCC2=O)n(C)c1=O
- Activity [3]: 91.1%
- Activity [4]: 10.6%
- Activity [5]: -27.6%
- Activity [6]: -25.9%
- Activity [7]: Dose-dependent effect

SMILES: Cn1c(=O)c2c(ncn2CCC(=O)N2CCCCCC2=O)n(C)c1=O
- Activity [2]: 40.9%

SMILES: Cn1c(=O)c2c(ncn2CC(=O)N2CCCC2=O)n(C)c1=O
- Activity [2]: 6.4%

SMILES: Cn1c(=O)c2c(ncn2CCCC(=O)N2CCCC2=O)n(C)c1=O
- Activity [2]: 6.4%

- EC50 [10]: 2000 nM
SMILES: Cn1c(=O)c2c(ncn2CCCC(=O)N2CCCCCC2=O)n(C)c1=O
- Activity [8]: -2.5%
- Activity [9]: 45.8%
- Activity [10]: Dose-dependent effect
- Activity [11]: 0.2%
- Activity [4]: 32.7%
- Activity [5]: 47.9%
- Activity [2]: 56.5%

SMILES: COc1cc2c3cc1Oc1cc(ccc1O)C[C@@H]1c4c(cc(OC)c(O)c4Oc4ccc(cc4)C[C@@H]3N(C)CC2)CC[N+]1(C)C.[Cl-]
- Activity [12]: 1.8%

SMILES: C[C@H](NC[C@H](O)CP(=O)(O)Cc1ccccc1)c1ccc(Cl)c(Cl)c1
- Activity [1]: 53.8%
